ChEMBL document CHEMBL2311523, “Identification of novel chromenone derivatives as interleukin-5 inhibitors” (Eur J Med Chem, 2013)

Biological target: T1, Interleukin-5 (Mus musculus) (UniProt P04401)
T1 sequence (whole entry): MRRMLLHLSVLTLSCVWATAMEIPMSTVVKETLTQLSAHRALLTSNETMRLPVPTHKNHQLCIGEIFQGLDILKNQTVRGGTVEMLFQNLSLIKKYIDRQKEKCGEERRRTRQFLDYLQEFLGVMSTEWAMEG
Assay: Inhibition of IL-5 in mouse pro-B Y16 cells at 30 uM after 48 hrs by WST1 assay
Format: cell-based
How it was run: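 IL-5-dependent mouse pro-B Y16 cells were stimulated with 3 units/mL mIL-5 and incubated 48 h with or without compound. Cell metabolism was read by WST-1 tetrazolium reduction as an index of IL-5-driven proliferation.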

Structure (SMILES)	inhibition
COc1cccc2occ(/C=C/C(O)c3ccc(O)cc3)c(=O)c12 (racemic)	21.3%
COc1cccc2occ(/C=C/C(=O)c3ccc(O)cc3)c(=O)c12	32.3%
CC(C)COc1cccc2occ(/C=C/C(=O)c3ccc(O)cc3)c(=O)c12	87.5%
O=c1c(/C=C/C(O)c2ccc([N+](=O)[O-])cc2)coc2cccc(OCC3CCCCC3)c12 (racemic)	93.8%
N#Cc1ccc(C(O)/C=C/c2coc3cccc(OCC4CCCCC4)c3c2=O)cc1 (racemic)	94.4%
COc1ccc(C(O)/C=C/c2coc3cccc(OCC4CCCCC4)c3c2=O)cc1 (racemic)	93.6%
CC(C)(C)c1ccc(C(=O)/C=C/c2coc3cccc(OCC4CCCCC4)c3c2=O)cc1	99.2%
O=C(/C=C/c1coc2cccc(OCC3CCCCC3)c2c1=O)c1ccc(O)cc1	99%
O=C(/C=C/c1coc2cccc(OCC3CCCCC3)c2c1=O)c1ccc(F)cc1	15.4%
O=C(/C=C/c1coc2cccc(OCC3CCCCC3)c2c1=O)c1ccccc1	17.2%
O=c1c(/C=C/C(O)c2ccc(Cl)cc2)coc2cccc(OCC3CCCCC3)c12 (racemic)	93.5%
O=C(/C=C/c1coc2cccc(OCC3CCCCC3)c2c1=O)c1ccc(Cl)cc1	46.3%
Cc1ccc(C(O)/C=C/c2coc3cccc(OCC4CCCCC4)c3c2=O)cc1 (racemic)	93.2%
O=C(/C=C/c1coc2cccc(OCC3CCCCC3)c2c1=O)c1ccc(C(F)(F)F)cc1	42.7%
CC(C)COc1cccc2occ(/C=C/C(O)c3ccc(O)cc3)c(=O)c12 (racemic)	20.6%

Now from value to compound:

inhibition	Structure (SMILES)
57.5%	Cc1ccc(C(=O)/C=C/c2coc3cccc(OCC4CCCCC4)c3c2=O)cc1
15.7%	CC(C)(C)c1ccc(C(O)/C=C/c2coc3cccc(OCC4CCCCC4)c3c2=O)cc1 (racemic)
9.2%	N#Cc1ccc(C(=O)/C=C/c2coc3cccc(OCC4CCCCC4)c3c2=O)cc1
11.8%	O=C(/C=C/c1coc2cccc(OCC3CCCCC3)c2c1=O)c1ccc([N+](=O)[O-])cc1
9.3%	COc1ccc(C(=O)/C=C/c2coc3cccc(OCC4CCCCC4)c3c2=O)cc1
92.7%	O=c1c(/C=C/C(O)c2ccc(O)cc2)coc2cccc(OCC3CCCCC3)c12 (racemic)
92.7%	O=c1c(/C=C/C(O)c2ccc(C(F)(F)F)cc2)coc2cccc(OCC3CCCCC3)c12 (racemic)
93.2%	O=c1c(/C=C/C(O)c2ccc(F)cc2)coc2cccc(OCC3CCCCC3)c12 (racemic)
93.9%	O=c1c(/C=C/C(O)c2ccccc2)coc2cccc(OCC3CCCCC3)c12 (racemic)

Biological target: not listed separately
Assay: Inhibition of IL-5 in mouse pro-B Y16 cells after 48 hrs by WST1 assay

IC50	Structure (SMILES)
5.8 µM	O=c1c(-c2ccc(O)cc2)coc2cccc(OCC3CCCCC3)c12
